Data published in ChEMBL document CHEMBL1141911, “Discovery and SAR studies of a novel series of noncovalent cathepsin S inhibitors” (Bioorg Med Chem Lett, 2005).

What was measured:
[1] = Binding affinity against alpha-1A adrenergic receptor
JY [2] = test: Inhibitory concentration against Ii degradation in human JY cells; format: functional, cell-based
Procedure, shortened: (§1)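 Inhibition of invariant chain (Ii) cleavage was measured in human JY cells, an antigen-presenting line. IC50 values are the mean of at least 3 runs.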

Cathepsin S = Cathepsin S (Homo sapiens, UniProt P25774); test: Inhibitory concentration against cathepsin S
Chain of Cathepsin S (P25774 whole entry): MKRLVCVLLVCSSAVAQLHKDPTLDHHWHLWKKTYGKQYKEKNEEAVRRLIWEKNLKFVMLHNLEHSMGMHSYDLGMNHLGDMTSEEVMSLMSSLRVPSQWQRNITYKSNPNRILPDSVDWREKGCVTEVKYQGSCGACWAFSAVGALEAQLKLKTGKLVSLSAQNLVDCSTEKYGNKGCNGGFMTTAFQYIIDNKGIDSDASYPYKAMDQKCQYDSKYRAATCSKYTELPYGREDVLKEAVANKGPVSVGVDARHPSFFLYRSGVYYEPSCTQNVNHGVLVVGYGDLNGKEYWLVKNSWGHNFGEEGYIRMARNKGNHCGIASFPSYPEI

JY [3] = test: Inhibitory concentration against Ii degradation in human JY cells (range IC50 = 0.6-0.8 uM); format: functional, cell-based; procedure, shortened: as §1

| Structure (SMILES) | IC50 (Cathepsin S) [nM] | other results |
| --- | --- | --- |
| N#Cc1ccccc1N1CCN(CC(Cn2nc(-c3ccc(I)cc3)c3c2CCN(C(N)=O)C3)OC(N)=O)CC1 (stereo unspecified) | – | Ki [1]: 12 nM; IC50 (JY [2]): 880 nM |
| CCCCn1c(=O)n(C2CCN(CC(O)Cn3nc(-c4ccc(Cl)c(C)c4)c4c3CCN(C(C)=O)C4)CC2)c2ccccc21 (stereo unspecified) | 140 | – |
| CC(=O)N1CCc2c(c(-c3ccc(C(F)(F)F)cc3)nn2C[C@@H](O)CN2CCC(n3c(O)nc4ccc(Cl)cc43)CC2)C1 | 200 | – |
| CC(=O)N1CCc2c(c(-c3ccc(Cl)c(C)c3)nn2CC(O)CN2CCC(n3c(=O)[nH]c4ccccc43)CC2)C1 (stereo unspecified) | 130 | – |
| CC(=O)N1CCc2c(c(-c3ccc(Cl)cc3)nn2CC(O)CN2CCN(C(c3ccc(F)cc3)c3ccc(F)cc3)CC2)C1 (stereo unspecified) | 1000 | – |
| CC(=O)N1CCc2c(c(-c3ccc(Cl)c(C)c3)nn2C[C@H](O)CN2CCC(n3c(=O)[nH]c4ccc(Cl)cc43)CC2)C1 | 350 | – |
| COc1ccc2c(c1)[nH]c(=O)n2C1CCN(CC(O)Cn2nc(-c3ccc(Br)cc3)c3c2CCN(C(C)=O)C3)CC1 (stereo unspecified) | 140 | – |
| Cn1c(=O)n(C2CCN(CCCn3nc(-c4ccc(Br)cc4)c4c3CCN(S(C)(=O)=O)C4)CC2)c2ccccc21 | 140 | – |
| CC(=O)N1CCc2c(c(-c3ccc(I)cc3)nn2CC(O)CN2CCN(c3ccccc3C#N)CC2)C1 (stereo unspecified) | – | IC50 (JY [2]): 3900 nM |
| CC(=O)N1CCc2c(c(-c3ccc(Cl)cc3)nn2CC(O)CN2CCC(n3c(=O)[nH]c4ccccc43)CC2)C1 (stereo unspecified) | 460 | – |
| CC(=O)N1CCc2c(c(-c3ccc(I)cc3)nn2CC(O)CN2CCC(n3c(=O)[nH]c4ccc(F)cc43)CC2)C1 (stereo unspecified) | 230 | – |
| CC(=O)N1CCc2c(c(-c3ccc(Br)cc3)nn2CC(O)CN2CCC(n3c(=O)[nH]c4cccc(C)c43)CC2)C1 (stereo unspecified) | 210 | – |
| CC(=O)N1CCc2c(c(-c3ccc(Cl)c(C)c3)nn2CC(O)CN2CCC(n3c(=O)n(C)c4ccccc43)CC2)C1 (stereo unspecified) | 500 | – |
| N#Cc1ccccc1N1CCN(CC(O)Cn2nc(-c3ccc(I)cc3)c3c2CCN(C(N)=O)C3)CC1 (stereo unspecified) | – | Ki [1]: 36 nM; IC50 (JY [2]): 1300 nM |
| CCn1c(=O)n(C2CCN(CC(O)Cn3nc(-c4ccc(Cl)c(C)c4)c4c3CCN(C(C)=O)C4)CC2)c2ccccc21 (stereo unspecified) | 310 | – |
| CC(=O)N1CCc2c(c(-c3ccc(C(F)(F)F)cc3)nn2C[C@H](O)CN2CCC(n3c(O)nc4ccc(Cl)cc43)CC2)C1 | 180 | – |
| Cn1c(=O)n(C2CCN(CCCn3nc(-c4ccc(Cl)c(Cl)c4)c4c3CCN(S(C)(=O)=O)C4)CC2)c2cc(Cl)ccc21 | 150 | – |

Continued, in another order:

| IC50 (Cathepsin S) [nM] | Structure (SMILES) | other results |
| --- | --- | --- |
| 110 | CC(=O)N1CCc2c(c(-c3ccc(C(F)(F)F)cc3)nn2CC(O)CN2CCC(n3c(=O)n(C)c4ccccc43)CC2)C1 (stereo unspecified) | – |
| 100 | CC(=O)N1CCc2c(c(-c3ccc(C(F)(F)F)cc3)nn2CC(O)CN2CCC(n3c(=O)[nH]c4ccccc43)CC2)C1 (stereo unspecified) | – |
| 50 | Cn1c(=O)n(C2CCN(CCCn3nc(-c4ccc(Cl)c(Cl)c4)c4c3CCN(S(C)(=O)=O)C4)CC2)c2ccccc21 | – |
| 50 | CS(=O)(=O)N1CCc2c(c(-c3ccc(Br)cc3)nn2CC(O)CN2CCC(n3c(=O)[nH]c4ccc(Cl)cc43)CC2)C1 (stereo unspecified) | – |
| 50 | CS(=O)(=O)N1CCc2c(c(-c3ccc(Br)cc3)nn2CCCN2CCC(n3c(=O)[nH]c4ccccc43)CC2)C1 | – |
| 100 | CC(=O)N1CCc2c(c(-c3ccc(Cl)c(C)c3)nn2CC(O)CN2CCC(n3c(=O)n(C(C)C)c4ccccc43)CC2)C1 (stereo unspecified) | – |
| 110 | CC(=O)N1CCc2c(c(-c3ccc(Br)cc3)nn2CC(O)CN2CCC(n3c(=O)[nH]c4cc(Cl)c(Cl)cc43)CC2)C1 (stereo unspecified) | – |
| 50 | CS(=O)(=O)N1CCc2c(c(-c3ccc(C(F)(F)F)cc3)nn2CC(O)CN2CCC(n3c(=O)[nH]c4ccccc43)CC2)C1 (stereo unspecified) | – |
| 60 | Cc1cc(-c2nn(CC(O)CN3CCC(n4c(=O)[nH]c5ccccc54)CC3)c3c2CN(S(C)(=O)=O)CC3)ccc1Cl (stereo unspecified) | – |
| 50 | CS(=O)(=O)N1CCc2c(c(-c3ccc(C(F)(F)F)cc3)nn2CCCN2CCC(n3c(=O)[nH]c4ccccc43)CC2)C1 | – |
| 100 | Cn1c(=O)n(C2CCN(CCCn3nc(-c4ccc(C(F)(F)F)cc4)c4c3CCN(S(C)(=O)=O)C4)CC2)c2cc(Cl)ccc21 | IC50 (JY [3]): 800 nM |
| 60 | CS(=O)(=O)N1CCc2c(c(-c3ccc(C(F)(F)F)cc3)nn2CC(O)CN2CCC(n3c(=O)[nH]c4ccc(Cl)cc43)CC2)C1 (stereo unspecified) | – |
| 100 | CC(=O)N1CCc2c(c(-c3ccc(Cl)c(C)c3)nn2CC(O)CN2CCC(n3c(=O)[nH]c4cc(C)ccc43)CC2)C1 (stereo unspecified) | – |
| 80 | Cn1c(=O)n(C2CCN(CC(O)Cn3nc(-c4ccc(C(F)(F)F)cc4)c4c3CCN(S(C)(=O)=O)C4)CC2)c2cc(Cl)ccc21 (stereo unspecified) | – |
| 120 | CC(=O)N1CCc2c(c(-c3ccc(I)cc3)nn2CC(O)CN2CCC(n3c(=O)[nH]c4ccccc43)CC2)C1 (stereo unspecified) | – |
| 80 | CC(=O)N1CCc2c(c(-c3ccc(Br)cc3)nn2CC(O)CN2CCC(n3c(=O)[nH]c4ccccc43)CC2)C1 (stereo unspecified) | – |
